Reference: ChEMBL document CHEMBL4513216, “Probing the Open Global Health Chemical Diversity Library for Multistage-Active Starting Points for Next-Generation Antimalarials” (ACS Infect Dis, 2020)

Experiment: Toxicity liver stage against HepG2, at 10uM
Assay type: cell-based
Parameters: test concentration 10 uM, cell line HepG2-A16-CD81EGFP
Details: human, HepG2-A16-CD81EGFP cells; read-out: INHIBITION
Procedure, shortened: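 Uninfected HepG2-A16-CD81EGFP cells, 3 × 10^3 per well, 1536-well, plated on prespotted compound at 10 μM final, parasite-free screening media added to match infected plates; puromycin 10 μM positive, DMSO 0.5% negative; run in parallel with 48 h PbLuc assay at 37 °C, 5% CO2; viability by CellTiter-Glo luminescence, normalized to controls.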

Structure (SMILES) | cytotoxicity at 10 µM [%]
CN1CCOC[C@H]1c1nc(-c2cccc(F)c2)c[nH]1 | -3.68
Cc1cc2nc(CO[C@H]3CN(C(=O)C4CC4)C[C@H]3F)[nH]c2cc1C | -43.4
CCC1CN(CC(=O)NCCN2CCCCC2)c2ccccc2S1 (centres undefined) | -10
CN1C[C@H](O)[C@]2(CCN(C(=O)COc3ccccc3)C2)S1(=O)=O | 1.32
COc1ccc2nnc(CCC(=O)NCc3cccn3C)n2n1 | -10.1
O=c1c(S(=O)(=O)N2CCCCC2)cccn1Cc1ccccc1Cl | 10.6
Cc1cc(CNC(=O)c2ccno2)c(C)o1 | -6.39
Cc1ccccc1C(=O)N1CCCn2cnc(CN3CCCC3=O)c2C1 | 10.2
O=C(NCCN1CCC(c2cccs2)CC1)Nc1cccs1 | -20.6
O=C(COc1coc(CN2CCCCC2)cc1=O)NCc1ccccc1 | -7.25
COCC1CC2(CCN(C(=O)c3cccc(C)c3)CC2)CO1 (centres undefined) | -5.15
O=C(c1ccc(F)c(F)c1)N1CCN2CCCC2C1 (centres undefined) | -7.09
CCOc1cc(C(=O)N2CCN(CC)CC2)cc2occc12 | 4.37
Oc1ccccc1-c1n[nH]c(C2CC2)n1 | 5.84
O=C1CN([C@@H]2CC[C@@H](NS(=O)(=O)c3ccc(F)cc3)[C@H]2O)CCN1 | -2.11
CC(=O)N1CCC(Cc2ccc(-c3ccnn3C)nc2)CC1 | 2.74
CC(C)C(=O)N1CCCc2c(cnn2-c2ccccc2)C1 | 11
CNC(=O)C1(CCCc2ccccn2)CCN1Cc1coc(C)n1 (centres undefined) | 19.7
Cc1cc(C2CCN(S(=O)(=O)N(C)C)CC2)ccn1 | -13
CCCn1cc(C(=O)N2CCCC2(C)c2nc(C)cc(N)n2)cn1 (centres undefined) | -1.13
Cc1cnc(-c2nc(O)c3c(n2)CN(C(=O)C2CCCO2)CC3)cn1 (centres undefined) | -0.661
Cn1cc(CN2CCCC(c3nccnc3-c3cccc(F)c3)C2)cn1 (centres undefined) | 0.954
O=C(Cc1cccc(F)c1)N1CCCCC1c1ccn2ccnc2n1 (centres undefined) | -0.619

Structure (SMILES) | cytotoxicity at 10 µM [%]
Cc1cccc(CN2CCCC3(Cc4ccccc4CNC3=O)C2)n1 (centres undefined) | 5.37
CC(C)(C)NCC(=O)N1CCCC(n2ccnc2)C1 (centres undefined) | 0.462
CCOCc1ccc(NCc2cnc(N3CCN(C)CC3)nc2)cc1 | 12.1
O=C(CN1C(=O)CCCc2sccc21)NC1CCc2nccn2C1 (centres undefined) | 9.29
COc1ccccc1CC(C)CC(=O)NS(=O)(=O)C(C)C (centres undefined) | 4.56
N#Cc1cc(F)ccc1CN1CCCCC1Cn1cncn1 (centres undefined) | 5.41
Cc1cccc(COc2ccc(C(C)NS(N)(=O)=O)cc2)c1 (centres undefined) | -6.96
CSc1ncccc1C(=O)Nc1ccc(Cn2ccccc2=O)cc1 | 2.77
COc1cc(CNC(=O)COC2CCCC2)ccc1O | -7.2
CCOCCN(C)C(c1cccnc1)c1ccc(F)cc1F (centres undefined) | 5.64
COC(=O)N(C)CCCC(=O)Nc1[nH]nc(-c2ccncc2)c1C | -0.946
Cc1cnc2c(S(=O)(=O)NC(=O)C(C)OCC3CC3)cccc2c1 (centres undefined) | -1
CC(C)NC(=O)C(C(C)C)n1cnc2cc(F)c(F)cc21 (centres undefined) | 12.5
COC(=O)N1CCC(Nc2ccc(C#N)c(Cl)c2)C1 (centres undefined) | -8.21
CC(C)CC(CNC(=O)c1cccnc1Oc1cccnc1)N(C)C (centres undefined) | 1.44
Cn1nc2c(cc1=O)CN(Cc1nc3ccccc3c(=O)[nH]1)CC2 | -7.64
COCCOCCC(=O)Nc1c(-c2ccc(F)cc2)ncn1C | -3.31
Cc1nccn1-c1cc(CNC(=O)C2CCC(=O)N2)ccn1 (centres undefined) | -1.24
Cc1cnc(C(=O)N2CCCN(Cc3cnn(C(C)C)c3)CC2)cn1 | 1.28
OCCCN(CCn1cncn1)c1ccccc1 | -4.04
Cc1nnc(CN(Cc2cccc(Br)c2)C2CC2)o1 | 3.94
Cc1nsc(NCc2ccc(CS(=O)(=O)NC(C)C)cc2)n1 | -2.8
CCCn1nc2c(cc1=O)CN(CC(=O)N(C)c1nccs1)CC2 | 1.25

Structure (SMILES) | cytotoxicity at 10 µM [%]
COc1cccc(C2=CCN(CCN3CCOC3=O)CC2)c1 | -7.52
CCc1noc(CN(C)C(=O)C(C)(C)Oc2cccc(Cl)c2)n1 | -3.63
CN1CCN(C(=O)CCc2cc(Br)cs2)CC1 | -5.35
Cc1csc(N(C)C(=O)C(c2c(F)cccc2Cl)N(C)C)n1 (centres undefined) | -44.3
Cc1ccc(NC(=O)NC(C)c2nc[nH]n2)s1 (centres undefined) | -2.18
CCC(C)(NCC(=O)Nc1ccccc1)c1nc(C)cs1 (centres undefined) | -8.66
O=C(NCCCn1cccn1)N1CCCC1c1ccncc1 (centres undefined) | 21.5
Cc1nnc(NCC2(c3ccccc3)CC2)c(C#N)c1C | 3.51
CC(CNC(=O)Nc1ccc(N(C)C)nc1)Cn1cccn1 (centres undefined) | 6.95
CS(=O)(=O)CCNC(=O)C1(c2cccc(Cl)c2)CCCCC1 | 8.68
CS(=O)(=O)NCC1CCCN(C(=O)Nc2ccccc2Cl)C1 (centres undefined) | -9.73
Cc1cc(C)n(CC2CCCN2C(=O)c2ccc3c(c2)nnn3C)n1 (centres undefined) | -17.3
CCc1cnc(N2CC3(CCN(S(=O)(=O)C4CC4)C3)C2)nc1 | -109
Cn1cc(-c2nnn3c2COC(CNCc2nccs2)C3)cn1 (centres undefined) | -4.89
Nc1nc(CCCNC(=O)C2CCCN(Cc3ccco3)C2)cs1 (centres undefined) | -0.745
COc1cc(C)cc(OC)c1C(C(=O)O)N(C)Cc1c(C)nn(C)c1C (centres undefined) | 7.34
COc1ccccc1-c1ncc(CN2CCCC[C@H](N(C)C)C2)s1 | -5.23
OCC1(O)CCCN(Cc2noc(-c3ccccc3)n2)C1 (centres undefined) | -4.76
CCc1ncc2c(n1)CN(c1nc(C)ccc1C(=O)O)C2 | 8.25
Cc1cccc(-n2nc(CC(C)C)nc2[C@H](C)O)c1 | 5.54
COC(=O)c1cc(OCC2CCC2)cc(C(=O)N[C@H](C)C(N)=O)c1 | 16.6
Cc1cc(C2CCC2)nc(NCC(C)(C)N2CCOCC2)n1 | 11.5
CC(=O)c1ccc(C(=O)N(C)Cc2nc(-c3ccccn3)no2)s1 | 2.45

Structure (SMILES) | cytotoxicity at 10 µM [%]
CN(C)[C@H]1CCN(c2nc(C(C)(C)C)nc3c2cnn3C)C1 | -6.12
CSCc1noc(-c2ccc(C)c(N3CCNC3=O)c2)n1 | -8.77
CCN(C)C(=O)CN1CCC(c2cc(N3CCOCC3)nc(C)n2)CC1 | -2.02
CN(C)C(C(=O)NCC1(Cn2cccn2)CC1)c1ccc(F)cc1 (centres undefined) | 3.65
CN1CCN(C)C2(CCN(Cc3ccc(C4CCCCO4)o3)CC2)C1 (centres undefined) | 0.0773
CC(NC(=O)CCCc1ccc(Cl)cc1)c1nnn[nH]1 (centres undefined) | 0.292
CS(=O)(=O)c1ccc(-c2cc(O)cc(CCC3CCCCN3)c2)cc1 (centres undefined) | 0.292
CCCc1nc(C(=O)N2CCn3nc(C(=O)OC)cc3C2)cs1 | 8.87
O=C(C1CCCCO1)N1CCc2ncnc(NCc3ccon3)c2CC1 (centres undefined) | 13.1
CCNC(=O)[C@@H]1C[C@@H](N)CN1C(=O)C1(c2ccc(OC)cc2)CCCC1 | 3.95
CCN1CCN(C(C)(C)CNc2nc(C)cc(C3CCC3)n2)CC1 | 1.47
CC(CCn1cccn1)NCc1n[nH]c2c1CCCCC2 (centres undefined) | -3.98
O=C1CCCN1CCCC(=O)N1CCC2(CC1)[C@H](O)C[C@@H]2O | -2.38
O=C(CCCc1cn[nH]c1)N1CCOCC(O)C1 (centres undefined) | -23
Cc1nn(C)c(C)c1C1CCCN1C(=O)c1ccc(C(N)=O)cn1 (centres undefined) | -4.34
CCC(C)C(=O)NS(=O)(=O)c1ccc(C#N)cc1C(F)(F)F (centres undefined) | -5.25
CC1COCCN1Cc1nc(-c2cccc(C(F)(F)F)c2)no1 (centres undefined) | -13.9
c1ccc(-c2nnc(CN3CCCC(Cn4cncn4)C3)o2)cc1 (centres undefined) | -7.51
CCC1c2ccsc2CCN1C(=O)NCc1cccnc1OC (centres undefined) | -2.28
Cc1ccc(NC2CCN(C(=O)c3c(C)oc(C)c3C)CC2)nn1 | -2.4
COc1ccc(C(CNC(=O)Nc2cc(C)nn2C)N(C)C)cc1 (centres undefined) | 3.31
CC1CCCN(C(=O)NCCCn2cncn2)C1 (centres undefined) | -3.98
CC(C)Oc1ncccc1CNC(=O)N1CCSCC1 | -11.8

Structure (SMILES) | cytotoxicity at 10 µM [%]
O=C(Cc1ccc2c(c1)CCO2)N1CCN(c2nccs2)CC1 | -10.7
CCn1ncc2c1CCCC2NCc1cc(C)ccc1OC (centres undefined) | 1.8
Cc1cnc(CN(C)C2CCN(CC(=O)Nc3nccs3)C2)o1 (centres undefined) | -1.49
CCc1n[nH]c(C2CN(Cc3nnc(C4CCC4)o3)CCO2)n1 (centres undefined) | -6.28
COCCc1noc(CN(C)C2CCCN(c3cccnn3)C2)n1 (centres undefined) | -8.64
COc1ncccc1NC(=O)C1CC1 | -19.2
Cn1cnc2c1CCN(CCOc1ccc(C#N)cc1)C2 | -9.47
Cc1cccc(-c2noc(CN3CCCCC3Cn3cncn3)n2)c1 (centres undefined) | -4.32
CC(Cc1cccs1)NC(=O)CCn1cccn1 (centres undefined) | -14.7
CCc1n[nH]c(C2CN(CCCS(C)(=O)=O)CCO2)n1 (centres undefined) | -3.48
Clc1ccc(OCCNCCn2cccn2)cc1 | -14.4
O=C(CCN1CCCC1c1cccc(F)c1)N1CCc2sccc2C1 (centres undefined) | -10.7
CC1CCN(Cn2nc(-c3ccc(F)cc3)oc2=O)CC1 | -2.55
CCOCC(O)CN1CCN(C(=O)Cc2ccc3c(c2)CCO3)CC1 (centres undefined) | -18.5
O=C(NCc1cc[nH]n1)N(CCCO)C1CCc2ccccc21 (centres undefined) | -3.27
Cc1nc(-c2ccccc2)n(CC(=O)N(C(C)C)C(C)C)n1 | -4.57
CNC(=O)c1cc2c(nc1N(C)C)CCN(S(=O)(=O)C1CC1)CC2 | 0.118
NC(=O)COc1ccc(CNCc2ccc(F)cc2)cc1 | -2.05
Cn1cc(C(=O)NCc2cn3c(n2)CN(CC2CCOCC2)CC3)cn1 | -12.9
C=c1ncsc1=C1NN=C(C2CCCN2C(=O)c2ccn(CC)n2)O1 (centres undefined) | -7.82
COc1ccc(OC)c(C(=O)N2C[C@@H]3CC[C@H]2CN(C)C3)c1 | 4.61
O=C(CSc1ccncc1)N1C[C@@H]2CC[C@H]1CN(Cc1cccnc1)C2 | 4.66
